Laboratory results taken from ChEMBL document CHEMBL1125277, “Novel cerebroprotective agents with central nervous system stimulating activity. 1. Synthesis and pharmacology of 1-amino-7-hydroxyindan derivatives” (1991).

How the values were obtained:
Type in all cases: functional
Mus musculus [1] = test: Time of recovery of righting reflux (RRT) in seconds was measured after administration of 100 mg/kg orally in mice for the promotional effect on recovery from coma; conditions: route oral
Method in brief: (§1)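 Male ICR mice (20–30 g) were dosed orally 1 h before concussion was induced, and saline-dosed mice served as controls. Times to recovery of righting reflex and of spontaneous movement were recorded in seconds. Brains were examined post mortem, and mice with contused brain wounds were excluded. Statistics used the Wilcoxon sum test.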

Mus musculus [2] = test: Antihypoxic effect tested by the survival time (SVT) in mice at a dose of 100 mg/kg; parameters: unit: % of control
Method in brief: (§2)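 Male ICR mice (20–30 g), groups of 10, dosed 0.25 h (iv, sc or ip) or 1 h (oral) before test. Mice placed in desiccator evacuated to 210 mmHg. Survival time measured from pump start to cessation of respiration, capped at 900 s. Activity expressed as % of control survival time; Wilcoxon sum test.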

Mus musculus [3] = test: Time of recovery of spontaneous movement (SMT) in seconds was measured after administration of 100 mg/kg orally in mice for the promotional effect on recovery from coma; conditions: route oral; method in brief: as §1
Mus musculus [4] = test: Antihypoxic effect by the survival time (SVT) in mice at a dose of 30 mg/kg administered subcutaneously in mice; parameters: unit: % of control; conditions: route subcutaneous; method in brief: as §2
Mus musculus [5] = test: Antihypoxic effect by the survival time (SVT) in mice at a dose of 30 mg/kg administered intraperitoneally in mice; conditions: route intraperitoneal; method in brief: as §2
Mus musculus [6] = test: Time of recovery of righting reflux (RRT) in seconds was measured after administration of 40 mg/kg intraperitoneally in mice for the promotional effect on recovery from coma; conditions: route intraperitoneal
Method in brief: (§3)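 Male ICR mice (20–30 g); concussion-induced coma model of head injury. Control mice received the same amount of physiological saline. Brains examined post mortem and mice with contused wounds excluded. Recovery times in seconds (righting reflex or spontaneous movement) expressed as % of control; Wilcoxon sum test.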

Mus musculus [7] = test: Time of recovery of spontaneous movement (SMT) in seconds was measured after administration of 40 mg/kg intraperitoneally in mice for the promotional effect on recovery from coma; conditions: route intraperitoneal; method in brief: as §3
Mus musculus [8] = test: Antihypoxic effect by the survival time (SVT) in mice at a dose of 40 mg/kg administered intraperitoneally in mice; conditions: route intraperitoneal; method in brief: as §2

SMILES | RRT (Mus musculus [1]) [s] | SVT (Mus musculus [2]) | SMT (Mus musculus [3]) [s] | further results
Cc1cc(C)c2c(c1O)C(N)C(C)(Cc1ccccc1)C2.Cl (configuration not stated) | 29.9 | 167.3 | 32.6 | 
CCc1cc(C)c2c(c1O)C(N)C(c1ccccc1)C2.Cl (configuration not stated) | 89.2 | 97.4 | 94.4 | 
Cc1cc(C)c2c(c1O)C(N)C(C)(C)C2.Cl (configuration not stated) | 37.2 | 288 | 53.9 | SVT (Mus musculus [4]): 298.1
Cc1cc(C)c2c(c1O)C(N)C(c1ccccc1)C2.Cl (configuration not stated) | 31.1 | 149.1 | 37.6 | SVT (Mus musculus [5]): 185.7
Cc1ccccc1C1Cc2c(C)cc(C)c(O)c2C1N.Cl (configuration not stated) | 44.4 | 161.3 | 45.9 | 
COc1c(C)cc(C)c2c1C(N)C(C)(C)C2.Cl (configuration not stated) | 43.6 | 164.3 | 39.2 | 
CCCCNC1CCc2c(C)cc(C)c(O)c21.Cl (configuration not stated) | 55.3 | 187.3 | 57.7 | 
CCCC(C)C1(CC)C(=O)N=C([O-])NC1=O.[Na+] (configuration not stated) [PENTOBARBITAL SODIUM] |  |  |  | RRT (Mus musculus [6]): 494 s; SMT (Mus musculus [7]): 283 s; SVT (Mus musculus [8]): 306.7
CCCc1cc(C)c2c(c1O)C(N)CC2.Cl (configuration not stated) |  | 205.3 |  | SVT (Mus musculus [4]): 244.6
Cc1cc(Br)c(O)c2c1CCC2N.Cl (configuration not stated) | 81.5 | 130.1 | 83.4 | SVT (Mus musculus [4]): 308
COc1c(C)cc(C)c2c1C(N)C(C)(c1ccccc1)C2.Cl (configuration not stated) | 25 | 117.9 | 23.9 | 
Cc1cc(C)c2c(c1O)C(N)CC2.Cl (configuration not stated) | 51.4 | 255.7 | 61.4 | SVT (Mus musculus [4]): 303.4
CCCc1cc(CC)c2c(c1O)C(N)CC2.Cl (configuration not stated) | 94.4 | 206.8 | 116.3 | SVT (Mus musculus [4]): 194.3
Cc1cc(C)c2c(c1O)C(N)C(Cc1ccccc1)C2.Cl (configuration not stated) | 47 | 148 | 38.6 | 
Cl.NC1CCc2c(O)cccc21 (configuration not stated) |  | 103.9 |  | 
Cl.NC1CCc2cccc(O)c21 (stereo in doubt; 11b) |  |  |  | SVT (Mus musculus [2]; 100 mg/kg): 78
Cc1cc(C)c2c(c1O)C(N)C(C)(Cc1ccccc1)C2.Cl.O (configuration not stated) | 33 | 197 | 28.8 | 
Cc1cc(C)c2c(c1O)C(N)C(c1ccccc1Cl)C2.Cl (configuration not stated) | 35.8 | 151 | 33.8 | 
Cl.NC1CCc2cccc(O)c21 (stereo in doubt; 11a) | 102 |  | 99.1 | SVT (Mus musculus [2]; 100 mg/kg): 204.8
